The values below come from ChEMBL document CHEMBL1153389, “Identification of novel antibacterial peptides by chemoinformatics and machine learning” (2009).

For this assay, the system named is Pseudomonas aeruginosa. In words: Antimicrobial activity against Pseudomonas aeruginosa H1001 expressing luciferase gene assessed as ratio antimicrobial IC50 for drug to Bac2A peptide by luminescence assay. The assay is classed as functional. A digest of the protocol: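 Peptides are made by SPOT synthesis on cellulose, cleaved, and the spots placed in plate wells. Overnight P. aeruginosa H1001 (fliC::luxCDABE) is diluted 1:500 in 100 mM Tris-HCl pH 7.3 with 20 mM glucose and added to the wells. After 30 min, serial dilutions (8 rows) are made. Luminescence is read at 4 h. IC50 is taken from a sigmoid fit and expressed relative to Bac2A run in the same series.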
Consider H-WRWYWWKKR-OH, for which the “Ratio IC50” value amounted to 0.22.
Consider H-RRIWRWWWW-OH, for which the “Ratio IC50” value turned out to be 0.68.
The result for H-IRGRIIFWV-OH reads 0.44; that for H-RGRRQIGKF-OH, 8.51; that for H-GWKILRKRK-OH, 2.74.
On to H-SKNVRTWRQ-OH, for which the “Ratio IC50” value came to 7.06.
The result for H-RWRIKRWWW-OH reads 0.12; that for H-IKRWWWRRW-OH, 0.22.
As for H-RRWWMRWWV-OH, the “Ratio IC50” value is 0.33.
As to H-WRWWKWWRR-OH, the “Ratio IC50” value is listed as 0.23.
For H-GRRVMNQKR-OH, the “Ratio IC50” value is on record as 9.83.
On to H-RLKKVRWWW-OH, for which the “Ratio IC50” value is given as 0.34.
The result for H-KWWKIWWKR-OH reads 0.2.
H-KRFWIWFWR-OH: the “Ratio IC50” value came to 3.04.
Consider H-IRQWWRRWW-OH, for which the “Ratio IC50” value is listed as 0.5.
H-SFNWKRSGK-OH: the “Ratio IC50” value turned out to be 25.
Turning to H-RWRWKRWWW-OH, the “Ratio IC50” value worked out at 0.25.
For the compound H-WRWRWWKRW-OH, the “Ratio IC50” value was determined as 0.28.
H-RWRGIVHIR-OH: the “Ratio IC50” value worked out at 4.93.
As to H-IRRRWWWIV-OH, the “Ratio IC50” value was 0.23.
With H-TRKVWWWRW-OH, the “Ratio IC50” value came out at 0.76.
With H-ATRKGYSKF-OH, the “Ratio IC50” value was found to be 25.
For H-KKRWVWVIR-OH, the “Ratio IC50” value was 0.35.
The figure for H-VKRYYWRWR-OH is 1.23; for H-WRWWWKKWR-OH it is 0.19.
Take H-RRRWWWIIV-OH: the “Ratio IC50” value is listed as 0.85.
The result for H-RRWWHLWRK-OH reads 0.38; that for H-WGRTRWSSR-OH, 9.64.
The figure for H-GMRRWRGKN-OH is 6.05; for H-KKRWLWWWR-OH it is 0.3.
Take H-RIWYWYKRW-OH: the “Ratio IC50” value was 0.36.
As for H-GIKWRSRRW-OH, the “Ratio IC50” value is recorded as 1.06.
Take H-RRWFVKWWY-OH: the “Ratio IC50” value was determined as 0.52.
With H-RKWMGRFLM-OH, the “Ratio IC50” value came to 4.38.
The result for H-YQRLFVRIR-OH reads 25; that for H-RRMKKLRRK-OH, 4.22; that for H-KRWWIRWWR-OH, 0.21.
With H-KRRRIWWWK-OH, the “Ratio IC50” value stood at 0.4.
H-WRNRKVVWR-OH: the “Ratio IC50” value was determined as 6.79.
As to H-GWGGKRRNF-OH, the “Ratio IC50” value is 7.38.
As to `N=C(N)NCCC[C@H](NC(=O)[C@H](CCCCN)NC(=O)[C@H](CCCNC(=N)N)NC(=O)[C@@H](N)CCCNC(=N)N)C(=O)N[C@@H](Cc1c[nH]c2ccccc12)C(=O)N[C@@H](Cc1c[nH]c2ccccc12)C(=O)N[C@@H](Cc1c[nH]c2ccccc12)C(=O)N[C@@H](Cc1c[nH]c2ccccc12)C(=O)N[C@@H](Cc1c[nH]c2ccccc12)C(=O)O`, the “Ratio IC50” value is 0.43.
For the compound H-RGRTSNWKM-OH, the “Ratio IC50” value worked out at 7.07.
With H-TRGWSLGTR-OH, the “Ratio IC50” value is on record as 12.15.
For the compound H-FVVMKRIVW-OH, the “Ratio IC50” value was 5.38.
Turning to H-NKTGYRWRN-OH, the “Ratio IC50” value worked out at 8.33.
As for H-RRRKWWIWW-OH, the “Ratio IC50” value amounted to 0.18.
The result for H-KWWLVWKRK-OH reads 0.23; that for H-WSQNVRTRI-OH, 5.71.
The result for H-RVWFKRRWW-OH reads 0.26; that for H-RRRKWWIWG-OH, 0.57; that for H-RRKWWWRWW-OH, 0.27.
On to H-IRKWRRWWK-OH, for which the “Ratio IC50” value is 0.41.
As to H-KFRKRVWWW-OH, the “Ratio IC50” value is listed as 0.3.
For the compound H-RWLVLRKRW-OH, the “Ratio IC50” value came out at 0.53.
For H-RWRWWKRWY-OH, the “Ratio IC50” value came to 0.2.
On to H-GVRSWSQRT-OH, for which the “Ratio IC50” value turned out to be 8.5.
Take H-SWYRTRKRV-OH: the “Ratio IC50” value stood at 6.66.
Take H-WKRWRWIRW-OH: the “Ratio IC50” value came out at 0.28.
As for H-GRNGWYRIN-OH, the “Ratio IC50” value is recorded as 10.74.
The result for H-QRNKGLRHH-OH reads 8.76; that for H-GRTMNGRW-OH, 6.93.
On to H-RWMVSKIWY-OH, for which the “Ratio IC50” value stood at 25.
With H-RWRRKWWWW-OH, the “Ratio IC50” value is recorded as 0.39.
The result for H-ARGRWINGR-OH reads 7.24; that for H-GVRVQRNSK-OH, 25; that for H-RWWIRKWWR-OH, 0.21.
With H-RIKVIWWWR-OH, the “Ratio IC50” value worked out at 0.51.
In the case of `N=C(N)NCCC[C@H](NC(=O)[C@H](CCCNC(=N)N)NC(=O)[C@@H](N)CCCNC(=N)N)C(=O)N[C@@H](Cc1c[nH]c2ccccc12)C(=O)N[C@@H](Cc1c[nH]c2ccccc12)C(=O)N[C@@H](Cc1c[nH]c2ccccc12)C(=O)N[C@@H](Cc1c[nH]c2ccccc12)C(=O)N[C@@H](Cc1c[nH]c2ccccc12)C(=O)N[C@@H](Cc1c[nH]c2ccccc12)C(=O)O`, the “Ratio IC50” value is reported as 1.82.
Consider H-RWKIFIRWW-OH, for which the “Ratio IC50” value was found to be 1.82.
Turning to H-RLVHWIRRV-OH, the “Ratio IC50” value was 2.62.
The figure for H-KRWWWVWKR-OH is 0.36; for H-KWRRWKRWW-OH it is 0.15; for H-RIKRWWWWR-OH it is 0.31.
The result for H-RKRTKVTWI-OH reads 5.11; that for H-KRWWWWRFR-OH, 0.24.
The result for H-KRWWKWIRW-OH reads 0.04; that for H-IRRRKWWWW-OH, 0.21; that for H-KRKIWWWIR-OH, 0.28.
As for H-WKRWKWWKR-OH, the “Ratio IC50” value was 0.25.
For the compound H-KRWVWYRYW-OH, the “Ratio IC50” value came to 0.54.
For H-IVVRVWVVR-OH, the “Ratio IC50” value is reported as 3.5.
Turning to H-NQKWSGRRR-OH, the “Ratio IC50” value came to 7.97.
The result for H-AGGMRKRTR-OH reads 25; that for H-RRRKTWYWW-OH, 0.32.
Take H-WVKVWKYTW-OH: the “Ratio IC50” value was found to be 5.64.
With H-WRFKVLRQR-OH, the “Ratio IC50” value is on record as 7.08.
In the case of H-AFRGSRHRM-OH [AFRGSRHRM], the “Ratio IC50” value came to 11.36.
As to H-LRFILWWKR-OH, the “Ratio IC50” value is on record as 0.88.
For H-WGGHKRRGW-OH, the “Ratio IC50” value is listed as 6.19.
As for H-KRWWKWWRR-OH, the “Ratio IC50” value is recorded as 0.13.
Consider H-GKRVWGRGR-OH, for which the “Ratio IC50” value is on record as 8.2.
Regarding H-RWWLKIRKW-OH, the “Ratio IC50” value is recorded as 0.18.
Turning to H-FMWVYRYKK-OH, the “Ratio IC50” value stood at 1.51.
In the case of H-RGKYIRWRK-OH, the “Ratio IC50” value stood at 3.83.
Regarding H-RRIRRVRWG-OH, the “Ratio IC50” value came out at 8.22.
For the compound H-KRWWWWWKR-OH, the “Ratio IC50” value is 0.22.
For the compound H-KRWWRKWWR-OH, the “Ratio IC50” value was found to be 0.15.
For the compound H-IRWWKRWWR-OH, the “Ratio IC50” value is given as 0.21.
For H-RWRWWIKII-OH, the “Ratio IC50” value amounted to 0.46.
The figure for H-RRMGNGGFR-OH is 8.71; for H-KIWWWWRRR-OH it is 0.21.
Turning to H-GSRRFGWNR-OH, the “Ratio IC50” value came to 8.1.
On to H-VRIVRVRIR-OH, for which the “Ratio IC50” value worked out at 2.22.
For the compound H-RWILWWWRI-OH, the “Ratio IC50” value amounted to 25.
H-RRFKKWYWY-OH: the “Ratio IC50” value amounted to 0.26.
The figure for H-IWKRWRKRL-OH is 0.33.
With H-KRWWIWRIR-OH, the “Ratio IC50” value stood at 0.35.
On to H-KFWWWNYLK-OH, for which the “Ratio IC50” value was determined as 1.81.
Take H-RVWRNGYSR-OH: the “Ratio IC50” value is reported as 10.24.
The result for H-LVFRKYWKR-OH reads 0.99; that for H-RKVRWKIRV-OH, 0.32; that for H-NRRNGQMRR-OH, 8.41.
As for H-IWIWRKLRW-OH, the “Ratio IC50” value is reported as 0.46.
Take H-RRVQRGKWW-OH: the “Ratio IC50” value turned out to be 6.3.
For H-ARGKSIKNR-OH, the “Ratio IC50” value amounted to 8.35.
In the case of H-AWKIKKGRI-OH, the “Ratio IC50” value is 3.59.
For the compound H-KNNRRWQGR-OH, the “Ratio IC50” value was 6.45.
Turning to H-ATWIWVFRR-OH, the “Ratio IC50” value is 4.88.
As for H-GRIGGKNVR-OH, the “Ratio IC50” value is listed as 9.12.
On to H-RWRRWKWWW-OH, for which the “Ratio IC50” value came to 0.4.
H-IRRRKKRIK-OH: the “Ratio IC50” value worked out at 6.42.
The figure for H-RKWWRWWRW-OH is 0.31; for H-KRWRWWRWW-OH it is 0.28; for H-WIRKRSRIF-OH it is 3.39.
In the case of H-IRRIVRRKI-OH, the “Ratio IC50” value was 11.15.
For the compound H-GRRWGMGVR-OH, the “Ratio IC50” value amounted to 7.75.
As for H-IKWWWRMRI-OH, the “Ratio IC50” value was 0.39.
Take H-KIRRKVRWG-OH: the “Ratio IC50” value turned out to be 10.55.
Turning to H-LRWRWWKIK-OH, the “Ratio IC50” value is given as 0.26.
H-KRKLIRWWW-OH: the “Ratio IC50” value is 0.23.
The figure for H-IKRWWRWWR-OH is 0.23; for H-KKSKQLWKR-OH it is 3.23; for H-WRRWWKWWR-OH it is 0.23.
As to H-WHGGQKWRK-OH, the “Ratio IC50” value is 8.5.
With H-ANRWGRGIR-OH, the “Ratio IC50” value is reported as 10.8.
The figure for H-GRQISWGRT-OH is 8.04.
Take H-AMLGGRQWR-OH: the “Ratio IC50” value is given as 6.75.
Turning to H-GSRRSVWVF-OH, the “Ratio IC50” value turned out to be 2.3.
For H-GWNTMGRRW-OH, the “Ratio IC50” value was found to be 6.32.
Regarding H-KWWRWWRKW-OH, the “Ratio IC50” value was 0.2.
As to H-IRKKRRRWT-OH, the “Ratio IC50” value was found to be 6.59.
Take H-GKFYKVWVR-OH: the “Ratio IC50” value was 1.21.
For H-VSGNWRGSR-OH, the “Ratio IC50” value is 8.54.
